Data reported in ChEMBL document CHEMBL3632544, “Acyl dihydropyrazolo[1,5-a]pyrimidinones as metabotropic glutamate receptor 5 positive allosteric modulators” (Bioorg Med Chem Lett, 2015).

What was measured:
[1] = biological target: T1, Metabotropic glutamate receptor 5 (Homo sapiens, UniProt P41594); assay: Positive allosteric modulation of human mGlu5 expressed in HEK293 cells assessed as calcium mobilization relative to glutamate; assay type: functional, cell-based
Outline: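 Calcium mobilization in HEK293 cells expressing human mGlu5, reported as EC50 and % Glu Max. Mean±SEM of three or more independent determinations, each run in triplicate.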
Target sequence in this assay (P41594 21-1212 limits assumed): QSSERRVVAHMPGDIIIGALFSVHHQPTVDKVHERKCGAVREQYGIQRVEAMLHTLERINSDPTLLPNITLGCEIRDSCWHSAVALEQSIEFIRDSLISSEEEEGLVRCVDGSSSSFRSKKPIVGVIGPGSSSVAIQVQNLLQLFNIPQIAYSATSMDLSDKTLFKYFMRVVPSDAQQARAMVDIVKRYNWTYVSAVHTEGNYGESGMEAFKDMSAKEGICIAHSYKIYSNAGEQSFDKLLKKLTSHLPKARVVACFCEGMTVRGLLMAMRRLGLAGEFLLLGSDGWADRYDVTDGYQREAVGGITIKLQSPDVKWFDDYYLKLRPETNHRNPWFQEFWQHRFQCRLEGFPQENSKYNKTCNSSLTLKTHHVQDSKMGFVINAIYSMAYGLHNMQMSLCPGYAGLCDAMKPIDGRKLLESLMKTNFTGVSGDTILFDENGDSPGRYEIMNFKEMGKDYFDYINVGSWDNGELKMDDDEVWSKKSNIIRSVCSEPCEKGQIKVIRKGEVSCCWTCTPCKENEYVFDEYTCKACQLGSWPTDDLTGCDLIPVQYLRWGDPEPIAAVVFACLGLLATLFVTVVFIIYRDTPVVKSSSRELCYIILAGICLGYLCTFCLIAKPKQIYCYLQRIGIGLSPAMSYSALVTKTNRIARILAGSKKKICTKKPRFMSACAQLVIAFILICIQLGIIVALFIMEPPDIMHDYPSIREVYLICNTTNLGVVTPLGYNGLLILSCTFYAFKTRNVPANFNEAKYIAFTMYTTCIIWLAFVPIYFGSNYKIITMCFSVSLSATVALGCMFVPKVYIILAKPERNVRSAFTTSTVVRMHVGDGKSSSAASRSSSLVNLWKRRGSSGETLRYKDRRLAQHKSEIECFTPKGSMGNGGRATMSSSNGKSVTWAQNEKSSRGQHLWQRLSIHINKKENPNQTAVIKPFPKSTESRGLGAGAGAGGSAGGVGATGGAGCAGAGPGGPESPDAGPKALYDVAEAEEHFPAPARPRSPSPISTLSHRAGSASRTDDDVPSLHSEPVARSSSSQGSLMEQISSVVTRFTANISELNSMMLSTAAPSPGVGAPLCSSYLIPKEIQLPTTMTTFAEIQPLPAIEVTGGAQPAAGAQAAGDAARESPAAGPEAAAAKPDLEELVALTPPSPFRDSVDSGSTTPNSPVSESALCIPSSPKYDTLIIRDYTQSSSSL

[2] = biological target: T1, Metabotropic glutamate receptor 5; assay: Positive allosteric modulation of human mGlu5 expressed in HEK293 cells assessed as calcium mobilization; assay type: functional, cell-based
Outline: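 Calcium mobilization read-out in HEK293 cells stably expressing human mGlu5; PAM EC50 and efficacy as % of maximal glutamate response. Mean±SEM of three or more independent determinations, each in triplicate.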
Target sequence in this assay (P41594 whole entry): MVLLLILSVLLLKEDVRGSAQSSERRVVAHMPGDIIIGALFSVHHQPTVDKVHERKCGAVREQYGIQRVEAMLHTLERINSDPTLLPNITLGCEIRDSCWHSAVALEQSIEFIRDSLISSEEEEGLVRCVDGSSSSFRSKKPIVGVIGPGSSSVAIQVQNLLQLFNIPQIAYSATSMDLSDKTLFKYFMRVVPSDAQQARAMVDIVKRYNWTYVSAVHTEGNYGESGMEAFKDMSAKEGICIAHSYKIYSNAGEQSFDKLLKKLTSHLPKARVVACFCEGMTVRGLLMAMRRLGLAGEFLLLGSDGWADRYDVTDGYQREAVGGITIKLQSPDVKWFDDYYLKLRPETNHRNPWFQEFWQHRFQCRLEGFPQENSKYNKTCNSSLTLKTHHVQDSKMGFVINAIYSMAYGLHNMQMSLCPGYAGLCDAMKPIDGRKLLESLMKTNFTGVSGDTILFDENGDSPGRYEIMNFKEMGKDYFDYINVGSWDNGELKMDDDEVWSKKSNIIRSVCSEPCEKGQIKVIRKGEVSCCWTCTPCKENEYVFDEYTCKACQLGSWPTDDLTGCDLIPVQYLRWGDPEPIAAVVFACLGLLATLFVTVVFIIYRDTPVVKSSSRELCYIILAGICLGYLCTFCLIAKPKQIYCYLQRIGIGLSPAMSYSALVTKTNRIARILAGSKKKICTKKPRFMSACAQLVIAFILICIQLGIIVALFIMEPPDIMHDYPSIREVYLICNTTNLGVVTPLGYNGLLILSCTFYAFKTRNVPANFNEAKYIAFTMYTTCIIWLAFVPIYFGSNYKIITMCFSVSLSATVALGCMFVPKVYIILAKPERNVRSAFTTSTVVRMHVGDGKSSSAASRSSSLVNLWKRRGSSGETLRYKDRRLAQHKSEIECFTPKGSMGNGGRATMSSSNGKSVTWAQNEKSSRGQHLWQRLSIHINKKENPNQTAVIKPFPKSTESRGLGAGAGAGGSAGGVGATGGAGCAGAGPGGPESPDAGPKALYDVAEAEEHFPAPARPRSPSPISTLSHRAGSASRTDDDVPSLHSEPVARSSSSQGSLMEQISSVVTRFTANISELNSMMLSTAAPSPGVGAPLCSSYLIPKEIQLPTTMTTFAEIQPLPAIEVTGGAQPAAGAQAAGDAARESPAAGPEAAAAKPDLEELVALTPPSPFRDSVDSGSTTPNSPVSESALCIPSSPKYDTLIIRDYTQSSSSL

Plasma [3] = assay: Stability in rat plasma after 4 hrs; assay type: ADME, cell-free
Outline: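 Compound incubated in rat plasma at 37 °C for 4 h; stability assessed.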

Plasma [4] = assay: Fraction unbound in rat plasma; assay type: ADME, cell-free
Outline: (§1)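 Plasma protein binding measured in human and rat plasma; readout is fraction unbound.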

Plasma [5] = assay: Fraction unbound in human plasma; assay type: ADME, cell-free; outline: as §1
[6] = Stability in simulated gastric fluid for 1 hr; assay type: physicochemical; conditions: simulated gi fluid
Outline: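 Incubation in simulated gastric fluid at 37 °C for 1 h; decomposition of the external amide assessed.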

[7] = Stability in beta cyclodextrin at pH 6 upto 5 days; assay type: physicochemical; conditions: buffer, pH 6, 120 h
Outline: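 Stability of the compound formulated at 4 mg/mL in 20% β-cyclodextrin vehicle, pH 6, monitored for up to five days; percent decomposition of the amide determined.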

[8] = Plasma clearance in Sprague-Dawley rat at 0.2 mg/kg, iv; assay type: ADME, organism-based

Row | SMILES | %max [1] [%] | EC50 ([2]; read-out: EC50) [nM] | other results
1 | O=C(Cc1ccccc1)N1CCCn2nc(COc3ccccc3)cc21 | 72 | 378 | EC50 ([2]; read-out: pEC50 (converted)): 372 nM
2 | CC(=O)N1CCCc2nc(COc3ccccc3)sc21 |  | 888 | 
3 | CC(=O)N1CCCn2nc(COc3cccnc3)cc21 | < 15 |  | EC50 ([2]; hek293): Not Active; EC50 ([2]; read-out: pEC50 (converted)): > 31600 nM
4 | O=C(c1ccccn1)N1CCCn2nc(COc3ccccc3)cc21 | 44 | > 10000 | 
5 | CC(=O)N1CCCn2nc(CS(=O)(=O)c3ccccc3)cc21 | < 15 |  | EC50 ([2]; hek293): Not Active; EC50 ([2]; read-out: pEC50 (converted)): > 31600 nM
6 | CC(=O)N1CCCn2nc(COc3ccc(F)cc3)cc21 | 56 | > 10000 | 
7 | CC(=O)N1CCCc2nc(COc3ccccc3)cn21 |  | 780 | Stability (Plasma [3]): Unstable
8 | CC(=O)N1c2cc(COc3ccccc3)nn2CCC1c1ccccc1 (stereo not drawn) | 38 | 5370 | 
9 | CC(=O)N1CCCn2nc(CN3CCOc4ccccc43)cc21 | 67 | 725 | Fu (Plasma [4]): 0.43; Fu (Plasma [5]): 0.35
10 | CC(=O)N1CCCn2nc(CSc3ccccc3)cc21 | 39 | 3900 | 
11 | CCC(=O)N1CCCn2nc(COc3ccccc3)cc21 | 48 | 332 | 
12 | CC(=O)N1CCCn2nc(CNc3ccccc3)cc21 | 20 | > 10000 | 
13 | CC(=O)N1CCCn2nc(COc3ccncc3)cc21 | < 15 |  | EC50 ([2]; hek293): Not Active; EC50 ([2]; read-out: pEC50 (converted)): > 31600 nM
14 | CC(=O)N1CCCn2nc(CN(C)C3C4CC3C4)cc21 (stereo not drawn) | < 15 |  | EC50 ([2]; hek293): Not Active; EC50 ([2]; read-out: pEC50 (converted)): > 31600 nM
15 | CC(C)(C)C(=O)N1CCCn2nc(COc3ccccc3)cc21 | 64 | 882 | 
16 | O=C(c1ccccc1)N1CCCn2nc(COc3ccccc3)cc21 | 63 | 610 | 
17 | O=C(c1ccc(Cl)cc1)N1CCCn2nc(COc3ccccc3)cc21 | 68 | 390 | 
18 | CC(=O)N1CCCn2nc(COc3ccccc3F)cc21 | 60 | 2370 | Fu (Plasma [4]): 0.24; Stability [6]: Stable; Fu (Plasma [5]): 0.17; Stability (Plasma [3]): Stable; Stability [7]: Stable; clearance [8]: 103 mL/min/kg
19 | CC(=O)N1c2cc(COc3ccccc3)nn2CCC1C (stereo not drawn) | 67 | 794 | 
20 | O=C(C1CC1)N1CCCn2nc(COc3ccccc3)cc21 | 61 | 559 | EC50 ([2]; read-out: pEC50 (converted)): 525 nM
21 | O=C(C1CCCC1)N1CCCn2nc(COc3ccccc3)cc21 | 41 | 1750 | 

Row | SMILES | %max [1] [%] | EC50 ([2]; read-out: EC50) [nM] | other results
22 | CC(=O)N1CCCn2nc(COc3cccc(F)c3)cc21 | 58 | 266 | EC50 ([2]; read-out: pEC50 (converted)): 240 nM
23 | O=C(c1ccccc1F)N1CCCn2nc(COc3ccccc3)cc21 | 62 | 1130 | 
24 | O=C(C1CCC1)N1CCCn2nc(COc3ccccc3)cc21 | 41 | 1220 | 
25 | CC(=O)N1CCCn2cc(COc3ccccc3)nc21 |  |  | EC50 ([2]; hek293): Not Active
26 | CC(=O)N1CCCn2nc(COc3ccccc3)c(F)c21 |  | 3240 | 
27 | CC(=O)N1CCCn2nc(CN3CCCc4ccccc43)cc21 | 48 | > 10000 | 
28 | CC(=O)N1CCCn2nc(CN(C)c3ccccc3)cc21 | 74 | 700 | Fu (Plasma [4]): 0.35; Fu (Plasma [5]): 0.46
29 | O=C(c1cccc(F)c1)N1CCCn2nc(COc3ccccc3)cc21 | 61 | 591 | 
30 | CC(=O)N1CCCn2nc(COc3ccccc3)nc21 |  | 3400 | 
31 | O=C(c1ccncc1)N1CCCn2nc(COc3ccccc3)cc21 | 51 | > 10000 | 
32 | O=C(c1ccco1)N1CCCn2nc(COc3ccccc3)cc21 | < 15 |  | EC50 ([2]; hek293): Not Active; EC50 ([2]; read-out: pEC50 (converted)): > 31600 nM
33 | O=C(c1ccno1)N1CCCn2nc(COc3ccccc3)cc21 | 22 | 2780 | 
34 | CC(=O)N1CCCn2nc(C[S+]([O-])c3ccccc3)cc21 (stereo not drawn) | < 15 |  | EC50 ([2]; hek293): Not Active; EC50 ([2]; read-out: pEC50 (converted)): > 31600 nM
35 | CC(=O)N1CCCn2nc(COc3cc(F)cc(F)c3)cc21 | 63 | 1270 | 
36 | CC(=O)N1CCCc2nc(COc3ccccc3)oc21 |  | 1340 | Stability (Plasma [3]): Unstable
37 | O=C(c1nccs1)N1CCCn2nc(COc3ccccc3)cc21 | 24 | 257 | 
38 | CC(C)C(=O)N1CCCn2nc(COc3ccccc3)cc21 | 59 | 1710 | 
39 | O=C(c1ccc(F)cc1)N1CCCn2nc(COc3ccccc3)cc21 | 63 | 596 | 
40 | CC(=O)N1CCCn2nc(COc3cc(F)cc(C#N)c3)cc21 | 39 | > 10000 | 
41 | CC(=O)N1CCCn2nc(CN3CCc4ccccc43)cc21 | < 15 |  | EC50 ([2]; hek293): Not Active; EC50 ([2]; read-out: pEC50 (converted)): > 31600 nM
